Reference: ChEMBL document CHEMBL5247578, “Effective synthesis of benzimidazoles-imidazo[1,2-a]pyrazine conjugates: A comparative study of mono-and bis-benzimidazoles for antitumor activity” (Eur J Med Chem, 2019)

Key:
Calf thymus DNA [1] = assay: Displacement of ethidium bromide from calf thymus DNA assessed as quenching constant upto 85 uM by fluorescence based spectroscopic analysis; format: nucleic-acid assay; conditions: Bos taurus
Calf thymus DNA [2] = assay: Binding affinity to calf thymus DNA assessed as DNA intercalation by measuring Stem-Volmer quenching constant at temperature of 298 K by fluorescence spectroscopic method; format: nucleic-acid assay; conditions: Bos taurus
MCF7 [3] = assay: Antiproliferative activity against human MCF7 cells assessed as cell growth at 0.00000001 M incubated for 48 hrs by SRB assay relative to control; format: functional; conditions: dose 10 nM, read-out: Activity
TK-10 = assay: Antiproliferative activity against human TK-10 cells assessed as cell growth at 0.00000001 M incubated for 48 hrs by SRB assay relative to control; format: functional; conditions: dose 10 nM, read-out: Activity
SK-MEL-28 = assay: Antiproliferative activity against human SK-MEL-28 cells assessed as cell growth at 0.00000001 M incubated for 48 hrs by SRB assay relative to control; format: functional; conditions: dose 10 nM, read-out: Activity
HL-60 = assay: Antiproliferative activity against human HL-60 cells assessed as cell growth at 0.00000001 M incubated for 48 hrs by SRB assay relative to control; format: functional; conditions: dose 10 nM, read-out: Activity
Summary of the method: (§1)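 NCI-60 five-dose screen (10^-4 to 10^-8 M). Cells grown in RPMI 1640 with 5% FBS and 2 mM L-glutamine, plated at 5,000-40,000 cells/well and preincubated 24 h. Drug given from DMSO stock, then 48 h at 37 °C, 5% CO2. For adherent lines, cells fixed with cold TCA, SRB-stained and read at 515 nm. Percent growth taken against time-zero and untreated control.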

SF-539 = assay: Antiproliferative activity against human SF-539 cells assessed as cell growth at 0.00000001 M incubated for 48 hrs by SRB assay relative to control; format: functional; conditions: dose 10 nM, read-out: Activity
U-251 = assay: Antiproliferative activity against human U-251 cells assessed as cell growth at 0.00000001 M incubated for 48 hrs by SRB assay relative to control; format: functional; conditions: dose 10 nM, read-out: Activity
MCF7 [4] = assay: Antiproliferative activity against human MCF7 cells assessed as cell growth inhibition by measuring lethal concentration incubated for 48 hrs by sulforhodamine B assay; format: functional; conditions: read-out: LC50 (the source's name)
PC-3 = assay: Antiproliferative activity against human PC-3 cells assessed as cell growth inhibition by measuring lethal concentration incubated for 48 hrs by sulforhodamine B assay; format: functional; conditions: read-out: LC50 (the source's name)
HT-29 = assay: Antiproliferative activity against human HT-29 cells assessed as cell growth inhibition by measuring lethal concentration incubated for 48 hrs by sulforhodamine B assay; format: functional; conditions: read-out: LC50 (the source's name)
HCT-15 = assay: Antiproliferative activity against human HCT-15 cells assessed as cell growth inhibition by measuring lethal concentration incubated for 48 hrs by sulforhodamine B assay; format: functional; conditions: read-out: LC50 (the source's name)
BT-549 [5] = assay: Growth inhibition against human BT-549 cells assessed as total growth inhibitory concentration incubated for 48 hrs by sulforhodamine B assay; format: functional
COLO 205 = assay: Growth inhibition against human COLO 205 cells assessed as total growth inhibitory concentration incubated for 48 hrs by sulforhodamine B assay; format: functional
RPMI-8226 [6] = assay: Growth inhibition against human RPMI-8226 cells assessed as total growth inhibitory concentration incubated for 48 hrs by sulforhodamine B assay; format: functional
CAKI-1 [7] = assay: Growth inhibition against human CAKI-1 cells incubated for 48 hrs by sulforhodamine B assay; format: functional
SK-MEL-2 = assay: Growth inhibition against human SK-MEL-2 cells incubated for 48 hrs by sulforhodamine B assay; format: functional
MDA-MB-231 = assay: Antiproliferative activity against human MDA-MB-231 cells assessed as cell growth at 0.00000001 M incubated for 48 hrs by SRB assay relative to control; format: functional; conditions: dose 10 nM, read-out: Activity
T47D = assay: Antiproliferative activity against human T47D cells assessed as cell growth at 0.00000001 M incubated for 48 hrs by SRB assay relative to control; format: functional; conditions: dose 10 nM, read-out: Activity
MOLT-4 [8] = assay: Antiproliferative activity against human MOLT-4 cells assessed as cell growth at 0.0000001 M incubated for 48 hrs by SRB assay relative to control; format: functional; conditions: dose 100 nM, read-out: Activity
EKVX = assay: Antiproliferative activity against human EKVX cells assessed as cell growth at 0.0000001 M incubated for 48 hrs by SRB assay relative to control; format: functional; conditions: dose 100 nM, read-out: Activity; summary of the method: as §1
NCI-H460 = assay: Antiproliferative activity against human NCI-H460 cells assessed as cell growth at 0.0000001 M incubated for 48 hrs by SRB assay relative to control; format: functional; conditions: dose 100 nM, read-out: Activity
M14 = assay: Antiproliferative activity against human M14 cells assessed as cell growth at 0.0000001 M incubated for 48 hrs by SRB assay relative to control; format: functional; conditions: dose 100 nM, read-out: Activity
MOLT-4 [9] = assay: Antiproliferative activity against human MOLT-4 cells assessed as cell growth at 0.000001 M incubated for 48 hrs by SRB assay relative to control; format: functional; conditions: read-out: Activity
HOP-62 = assay: Antiproliferative activity against human HOP-62 cells assessed as cell growth at 0.000001 M incubated for 48 hrs by SRB assay relative to control; format: functional; conditions: read-out: Activity; summary of the method: as §1
Malme-3M = assay: Antiproliferative activity against human Malme-3M cells assessed as cell growth at 0.000001 M incubated for 48 hrs by SRB assay relative to control; format: functional; conditions: read-out: Activity
NCI/ADR-RES = assay: Antiproliferative activity against human NCI/ADR-RES cells assessed as cell growth at 0.000001 M incubated for 48 hrs by SRB assay relative to control; format: functional; conditions: read-out: Activity
SR = assay: Antiproliferative activity against human SR cells assessed as cell growth at 0.00001 M incubated for 48 hrs by SRB assay relative to control; format: functional; conditions: read-out: Activity
A498 = assay: Antiproliferative activity against human A498 cells assessed as cell growth at 0.00001 M incubated for 48 hrs by SRB assay relative to control; format: functional; conditions: read-out: Activity
Summary of the method: (§2)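 NCI-60 five-dose screen over 10^-4–10^-8 M (10-fold dilutions). Cells grown in RPMI 1640 with 5% FBS and 2 mM L-glutamine, seeded at 5,000–40,000 cells/well and preincubated 24 h. Drug from DMSO stock, 48 h at 37 °C, 5% CO2. Adherent cells TCA-fixed and stained with 0.4% SRB; A515 read. Percent growth = (Ti−Tz)/(C−Tz)×100, or (Ti−Tz)/Tz×100 when Ti<Tz.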

BT-549 [10] = assay: Antiproliferative activity against human BT-549 cells assessed as cell growth at 0.00001 M incubated for 48 hrs by SRB assay relative to control; format: functional; conditions: read-out: Activity; summary of the method: as §2
RPMI-8226 [11] = assay: Antiproliferative activity against human RPMI-8226 cells assessed as cell growth at 0.0001 M incubated for 48 hrs by SRB assay relative to control; format: functional; conditions: read-out: Activity
OVCAR-4 = assay: Antiproliferative activity against human OVCAR-4 cells assessed as cell growth at 0.0001 M incubated for 48 hrs by SRB assay relative to control; format: functional; conditions: read-out: Activity
CAKI-1 [12] = assay: Antiproliferative activity against human CAKI-1 cells assessed as cell growth at 0.0001 M incubated for 48 hrs by SRB assay relative to control; format: functional; conditions: read-out: Activity; summary of the method: as §2

SMILES | Kq (Calf thymus DNA [1]) | KSV (Calf thymus DNA [2]) | growth at 0.01 µM (MCF7 [3]) | growth at 0.01 µM (TK-10) | growth at 0.01 µM (SK-MEL-28) | growth at 0.01 µM (HL-60) | growth at 0.01 µM (SF-539) | growth at 0.01 µM (U-251) | CC50 (MCF7 [4]) | CC50 (PC-3) | CC50 (HT-29) | CC50 (HCT-15) | TGI (BT-549 [5]) | TGI (COLO 205) | TGI (RPMI-8226 [6]) | GI50 (CAKI-1 [7]) | GI50 (SK-MEL-2) | growth at 0.01 µM (MDA-MB-231) | growth at 0.01 µM (T47D) | growth at 0.1 µM (MOLT-4 [8]) | other results
c1ccc(Cn2cnc3ccc(-c4nc(-c5ccc6c(c5)ncn6C5CCCCC5)cn5ccnc45)cc32)cc1 | 0.74 10^12/M/s | 1.19 10^4/M | 86% | 84% | 94% | 104% | 88% | 98% | > 100 µM | > 100 µM | > 100 µM | > 100 µM | 2.68 µM | 3.99 µM | 4.5 µM | 2.45 µM | 2.02 µM | 102% | 86% | 114% | growth at 0.1 µM (EKVX): 91%; growth at 0.1 µM (NCI-H460): 108%; growth at 0.1 µM (M14): 91%; growth at 1 µM (MOLT-4 [9]): 64%; growth at 1 µM (HOP-62): 82%; growth at 1 µM (Malme-3M): 91%; growth at 1 µM (NCI/ADR-RES): 84%; growth at 10 µM (SR): 5%; growth at 10 µM (A498): -79%; growth at 10 µM (BT-549 [10]): -82%; growth at 100 µM (RPMI-8226 [11]): -33%; growth at 100 µM (OVCAR-4): 14%; growth at 100 µM (CAKI-1 [12]): 23%
COc1ccc(-c2cn3ccnc3c(-c3ccc4ncn(C5CCCCC5)c4c3)n2)cc1 | 0.82 10^12/M/s | 4.65 10^4/M | 88% | 88% | 94% | 97% | 87% | 102% | > 100 µM | > 100 µM | > 100 µM | > 100 µM | 3.91 µM | 14.4 µM | > 100 µM | 0.757 µM | 0.944 µM | 99% | 85% | 109% | growth at 0.1 µM (EKVX): 89%; growth at 0.1 µM (NCI-H460): 107%; growth at 0.1 µM (M14): 95%; growth at 1 µM (MOLT-4 [9]): 78%; growth at 1 µM (HOP-62): 52%; growth at 1 µM (Malme-3M): 53%; growth at 1 µM (NCI/ADR-RES): 38%; growth at 10 µM (SR): 9%; growth at 10 µM (A498): 8%; growth at 10 µM (BT-549 [10]): -18%; growth at 100 µM (RPMI-8226 [11]): 15%; growth at 100 µM (OVCAR-4): 57%; growth at 100 µM (CAKI-1 [12]): 26%
